# Bioassay records: PubChem BioAssay, Sanford-Burnham Center for Chemical Genomics
# In the library only some 0.72% were active in any assay of this set; here they are far more common.
# mIAP activ: increases mouse intestinal alkaline phosphatase activity | muIAP, CDP-Star luminescence, 30 min; active compounds read high; 1 = vehicle-only enzyme signal, 0 = enzyme-free wells | AID 2805 | activation factor at 10 µM | 0.24% of 330,000 active;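 active = activation factor of at least 2 at 20 µM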
#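 Assay system: mouse IAP enzyme / Compound: DMSO-dissolved test compounds / Timing: 30 min, room temperature / Measured by: luminescence from enzymatic CDP-Star hydrolysis / Control set: DMSO-only wells, enzyme-free buffer wells as negative control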
# hIAP inh: human IAP inhibition | P09923 | purified IAP, CDP-Star luminescence, 30 min | inhibition, % at 10 µM | 0.12% of 330,000 active | AID 2544;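 active = inhibition reaching a set limit with compound at 10 µM in the primary screen, cut at about 35% in these data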;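 also: plate controls were DMSO wells with enzyme for no effect and no-enzyme buffer wells for full effect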
# Target sequence (P09923 whole entry, looked up): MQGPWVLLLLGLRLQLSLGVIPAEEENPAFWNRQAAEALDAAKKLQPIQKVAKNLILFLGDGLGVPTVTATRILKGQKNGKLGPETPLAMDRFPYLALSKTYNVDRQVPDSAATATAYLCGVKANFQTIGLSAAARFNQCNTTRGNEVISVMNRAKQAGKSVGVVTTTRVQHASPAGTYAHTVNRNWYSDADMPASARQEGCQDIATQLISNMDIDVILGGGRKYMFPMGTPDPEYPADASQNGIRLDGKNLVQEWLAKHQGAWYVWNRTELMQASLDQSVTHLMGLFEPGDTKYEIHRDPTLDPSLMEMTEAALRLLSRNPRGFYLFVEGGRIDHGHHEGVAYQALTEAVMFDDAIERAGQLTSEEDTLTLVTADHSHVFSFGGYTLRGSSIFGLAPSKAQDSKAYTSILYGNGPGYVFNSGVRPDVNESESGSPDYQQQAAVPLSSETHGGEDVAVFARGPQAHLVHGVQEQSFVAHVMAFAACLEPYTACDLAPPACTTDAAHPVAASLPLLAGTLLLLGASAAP
# hIAP act: human IAP activation | purified human IAP, CDP-Star luminescence, 30 min; active compounds read high; 1 = vehicle-only enzyme, 0 = enzyme-free background | activation factor at 10 µM | 0.16% of 330,000 active | AID 2524;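 active = activation factor of the enzyme at least 2-fold when tested at 20 µM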
# bIAP activator: increases bovine intestinal alkaline phosphatase activity; activation factor at 20 µM; AID 1016; purified bovine IAP, CDP-star luminescence, 30 min; active compounds read high; fold of DMSO-control signal, blank-subtracted; 0.17% of 200,000 active;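 active = activation factor of 2 or more at 20 µM, a signal rise over negative controls twice the positive control's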
# bIAP inhibitor: blocks bovine intestinal alkaline phosphatase activity | purified bovine IAP, CDP-star luminescence, 30 min | inhibition, % at 20 µM | 190,000 tested, under 10 active | AID 1019;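 active = over 50% inhibition of intestinal alkaline phosphatase at 20 µM in the single-dose screen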
#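 System: Purified bovine intestinal alkaline phosphatase (IAP) enzyme | Input: IAP diluted 1/65,000,000 in the well | Also added: CDP-star chemiluminescent phosphatase substrate, 30 µM final | Dosing: 20 µM single dose | Times: Enzyme reaction for 30 min at room temperature | Detection: Luminescence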
# mIAP inh: blocks mouse intestinal alkaline phosphatase. purified mouse IAP, CDP-Star luminescence, 30 min. inhibition, % at 10 µM. 0.2% of 330,000 active;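 active = inhibition of at least 40% at 10 µM in the primary screen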;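 also: plate controls were DMSO with enzyme for no effect and no enzyme wells for full effect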
# The depositor's hits bear a star; i = inactive; / = no result given.
SMILES,mIAP activ,hIAP inh,hIAP act,bIAP activator,bIAP inhibitor,mIAP inh
COc1ccc(C)cc1NC(=O)CCS(=O)(=O)c1cc2c(cc1Cl)NC(=O)CO2,1,17,0.83,/,/,-4
COc1cccc(NC(=O)CSc2nc(O)c(C)c(=O)n2-c2ccc(C)cc2)c1,0.9,11,0.89,/,/,10
O=C(Nc1ccc2c(c1)CCC2)Nc1ccccc1F,2*,-18,1.2,/,/,-102
CCOc1ccc(S(=O)(=O)NN)cc1,1,-9,1.1,2*,-99,-4
Cc1c(/C=N/NC(=O)CNc2ccccc2)c2ccccn2c1C(=O)c1ccc(Cl)cc1,0.82,12,0.88,10*,i,18
Cc1cccc(NC(=S)NCC(c2ccccc2)N(C)C)c1 (centres undefined),1.1,-3,1,0.8,17,-9
COc1ccc(NC(=O)NC23CC4(C)CC(C)(CC(C)(C4)C2)C3)cc1OC,3.9*,13,0.87,0.9,8,-294
COC(=O)c1ccc2c(c1)C(C)(C)C(/C=C/c1ccc(O)cc1)=[N+]2C,0.89,50*,0.5,0.2,/,12
CCN1/C(=C/c2ccc3cc(C)ccc3[n+]2CC)Sc2cc(C)c(C)cc21,0.83,32,0.68,0.3,/,17
N#Cc1c(NC(=O)CSc2ncnc3sccc23)oc(-c2ccco2)c1-c1ccco1,0.3,12,0.88,1,-2,70*
Cc1ccccc1-c1cc2nc(C)c(Cl)c(=O)n2[nH]1,0.94,-2,1,/,/,6
COCCOC(=O)c1c(NC(=O)CSc2cccc[n+]2[O-])sc(C(N)=O)c1C,1,2,0.98,1.1,-6,-5
CCOC(=O)c1ccc(NC(=O)Nc2ccc(F)cc2)cc1,2.5*,4,0.96,0.8,22,-154
Cc1cccc(NC(=S)NCC(C)CSc2ccc(Cl)cc2)c1 (centres undefined),3.2*,-38,1.4,0.7,35,-225
Cc1csc(NC(=O)C(Cc2ccccc2)n2cccc2)n1 (centres undefined),0.57,8,0.92,0.9,12,43*
C=CCNC(=O)c1c[nH]c2ccc(S(=O)(=O)N(C)c3ccc(OCC)cc3)cc2c1=O,0.94,-17,1.2,/,/,6
CC(=O)N1CC(=O)N(OCc2ccccc2)C1c1ccc(Cl)cc1Cl (centres undefined),1,-3,1,1,0,-4
Cc1nn(Cc2ccc(Cl)cc2Cl)c(Cl)c1/C=C/C(=O)OCC(=O)NCC(F)(F)F,0.95,1,0.99,1,4,4
COc1ccc(-c2cc(=O)oc3c(C)c(OC(C)C(C)=O)ccc23)cc1 (centres undefined),0.99,11,0.89,/,/,1
CC(NC(=O)Cc1ccc(NC2=NC3CS(=O)(=O)CC3S2)cc1)c1ccccc1 (centres undefined),1.1,3,0.97,/,/,-12
CCc1ccc(C(C)NC(=S)NCc2ccc(F)cc2)cc1 (centres undefined),2.1*,-41,1.4,/,/,-109
Cc1cc(-c2ccco2)n(-c2ccccc2)n1,0.97,7,0.93,1.1,-9,3
Cc1cc(C)n(C(=O)CCC(=O)NCc2ccccc2)n1,0.44,11,0.89,1,1,56*
Nc1c(N2CCOCC2)cc(Cl)c2nonc12,0.86,23,0.77,0.7,31,14
O=C(NCC1CCN(Cc2ccccc2F)CC1)Nc1ccccc1F,1.3,-7,1.1,/,/,-30
SMILES,mIAP activ,hIAP inh,hIAP act,bIAP activator,bIAP inhibitor,mIAP inh
COc1cc2cc(CCOC(=O)CCCC(=O)O)oc(=O)c2cc1OC,1.1,-4,1,/,/,-6
Cc1ccc(NC(=O)Nc2cccc3ccccc23)cc1,1.2,0,1,/,/,-20
COc1ccc(OC)c(C2CC(=O)N3CN(c4ccccc4)CSC3=C2C#N)c1 (centres undefined),0.63,2,0.98,0.9,5,37
FC(F)Sc1ccc(NC(=S)NCc2ccccc2)cc1,2.1*,0,1,0.9,8,-106
C[C@@H]1CN([C@@H](C)CO)C(=O)c2cc(NC(=O)Nc3ccccc3)ccc2O[C@H]1CN(C)C(=O)Nc1cccc2ccccc12,2.7*,-12,1.1,/,/,-167
COc1ccc(S(=O)(=O)/N=C2/NC(=O)/C(=C/c3ccco3)S2)cc1,0.43,-8,1.1,1.1,-5,57*
CC1C(=O)CCC1(C(=O)O)c1ccccc1 (centres undefined),0.95,3,0.97,0.9,10,5
COC(=O)c1ccc(NC(=S)NCCc2ccccc2C)cc1,2*,5,0.95,0.9,5,-100
COc1ccc(S(=O)(=O)Nc2cc(Sc3ncn[nH]3)c(O)cc2C)cc1,0.64,-4,1,/,/,36
CC(=O)N1CCCN(Cc2cn(-c3ccc(C)cc3)nc2-c2cccc(C)c2)CC1,1,1,0.99,1.2,-16,-4
O=C(NCc1ccccc1)C(=O)NCC1OCCN1S(=O)(=O)c1ccc2c(c1)OCCO2 (centres undefined),0.97,-6,1.1,0.9,7,3
C/C(=N\Nc1cccc2cccnc12)c1ccccc1O,0.92,4,0.96,1,2,8
COc1cc(NC(=O)C(Cc2ccccc2)n2cccc2)cc(OC)c1 (centres undefined),2.1*,-19,1.2,/,/,-109
CC(C)(C)c1ccc(C(=O)Nc2ccc(Oc3cccnc3)nc2)cc1,1.2,-20,1.2,/,/,-25
Cc1nc2nc(-c3cccnc3)nn2c(C)c1Cl,0.92,11,0.89,1,-1,8
CC1=C(C(=O)OCc2ccccc2)C(c2ccc(N(C)C)cc2)NC(=O)N1 (centres undefined),0.97,20,0.8,2.8*,-184,3
CCN1C(=O)/C(=c2\o/c(=C3\C=Cc4ccccc4N3CC)c(=O)n2CC)SC1=S,/,/,/,0.6,38,/
O=[N+]([O-])c1cc(-c2ncccn2)cs1,0.97,-1,1,2.5*,-146,3
